In publication PMC5947295 (Clinical Pharmacology in Drug Development, 2018):
Like-named read-outs stand apart in the source and are kept apart here. Blank lines part the entries; values can stand above or below the compound they belong to.

Experiments:
[1] = phase 2, small number of subjects; cited from earlier work
[2] = system: BACE1; settings: in vitro; cited from earlier work
[3] = system: plasma, cerebrospinal fluid (CSF), and brain Aβ1–40, Aβ1–42, and sAPPβ concentrations; settings: mouse; cited from earlier work
[4] = Phase 1 randomized 3-period crossover relative bioavailability study, plasma PK; assay type: in vivo; settings: both, human, po, 50 mg
[5] = Safety and tolerability monitoring in the crossover study; assay type: in vivo, human; settings: healthy subjects
How it was run: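 Single oral 50 mg dose on days 1, 8 and 15 as 10 mL solution (5 mg/mL), tablet A or tablet B, with 7–10-day washout. Dosed after an overnight fast with 240 mL water, fasted to 4 h postdose. AEs, hematology, chemistry (ALT, AST, ALP), urinalysis, vitals, ECG, physical/neurological examination and C-SSRS were monitored throughout.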

[6] = system: plasma, cerebrospinal fluid (CSF), and brain Aβ1–40, Aβ1–42, and sAPPβ concentrations; settings: dog; cited from earlier work
[7] = system: plasma and CSF Aβ peptides; settings: once‐weekly (70‐mg) dosing schedule; cited from earlier work
[8] = system: plasma, cerebrospinal fluid (CSF), and brain Aβ1–40, Aβ1–42, and sAPPβ concentrations; settings: guinea pig; cited from earlier work
[9] = elderly healthy subjects and patients with mild to moderate AD, up to 750 mg single dose or 150 mg multiple dose; cited from earlier work
[10] = system: BACE1; settings: read-out: In vitro 50% inhibitory concentration (IC50) for BACE1; cited from earlier work
[11] = cited from earlier work; for Cmax: single 150‐mg dose
[12] = single oral dose of [14C]‐lanabecestat; cited from earlier work
[13] = system: Caco‐2; settings: cited from earlier work
[14] = Caco-2 permeability; assay type: in vitro ADME; settings: human
[15] = system: plasma Aβ peptides; settings: single dose at the highest dose studied, SAD study; cited from earlier work
[16] = single 50 mg dose, safety set n = 16

SMILES: NC1=N[C@@]2(c3cc(NC(=O)c4ccc(F)cn4)ccc3F)COC[C@H]2CS1 [LY2886721]
Liver safety finding that terminated clinical development [1]: elevations in circulating liver‐enzyme activity

half-life [4]: ~16 h | Papp [14]: > 10 ×10⁻⁶ cm/s
SMILES: CC#Cc1cncc(-c2ccc3c(c2)[C@@]2(N=C(C)C(N)=N2)[C@]2(CC[C@H](OC)CC2)C3)c1 [lanabecestat, [1r,1′R,4R]‐4‐methoxy‐5″‐methyl‐6′‐[5‐(prop‐1‐yn‐1‐yl)pyridin‐3‐yl]‐3′H‐dispiro[cyclohexane‐1,2′‐indene‐1′,2″‐imidazol]‐4″‐amine]
Off‐rate from BACE1, half‐life [2]: approximately 9 hours | Plasma, CSF and brain Aβ1–40, Aβ1–42 and sAPPβ concentrations [3]: robustly reduced | Tolerability ([5]; single 50 mg dose as solution or tablet): well tolerated | Severity of adverse events ([5]; single 50 mg dose): mild | Subjects reporting adverse events ([5]; single 50 mg dose, 16 subjects): 37.5% | Number of subjects with ≥1 TEAE [5, 16]: 6 (37.5) n (%) | TEAE: Dizziness [5, 16]: 1 (6.3) n (%) | TEAE: Dry skin [5, 16]: 2 (12.5) n (%) | TEAE: Headache [5, 16]: 2 (12.5) n (%) | TEAE: URTI [5, 16]: 1 (6.3) n (%) | Changes in liver‐related clinical chemistry parameters ([5]; single 50 mg doses): no significant changes | Plasma, CSF and brain Aβ1–40, Aβ1–42 and sAPPβ concentrations [6]: robustly reduced | Suppression of plasma and CSF Aβ peptides [7]: prolonged suppression | Plasma, CSF and brain Aβ1–40, Aβ1–42 and sAPPβ concentrations [8]: robustly reduced | Safety and tolerability [9]: no safety or tolerability concerns | IC50 [10]: 600 pM | Cmax ([11]; fasted): 701 ng/mL | Cmax ([11]; fed): 499 ng/mL | Effect of food intake on AUC ([11]; food intake): minimal effect | tmax with food intake (later tmax) ([11]; food intake): ~2 h | Radioactive dose recovered in feces [12]: 74% | Radioactive dose recovered in urine [12]: 25% | Mean Caco‐2 apical‐to‐basolateral Papp permeability [13]: 34.8 × 10^‐6 cm/s | Duration of suppression of plasma Aβ peptides [15]: up to 3 weeks
